pEC50: −log10 of the molar value. Calls of active or inactive are those of the source.
Key:
[1] = target: T1, Potassium channel subfamily K member 4 (Homo sapiens, UniProt Q9NYG8); experiment: Activation of recombinant human TRAAK expressed in HEK293T cells assessed as increase in K+ current amplitude by whole cell voltage clamp electrophysiological analysis; format: cell-based
T1 sequence (Q9NYG8 whole entry): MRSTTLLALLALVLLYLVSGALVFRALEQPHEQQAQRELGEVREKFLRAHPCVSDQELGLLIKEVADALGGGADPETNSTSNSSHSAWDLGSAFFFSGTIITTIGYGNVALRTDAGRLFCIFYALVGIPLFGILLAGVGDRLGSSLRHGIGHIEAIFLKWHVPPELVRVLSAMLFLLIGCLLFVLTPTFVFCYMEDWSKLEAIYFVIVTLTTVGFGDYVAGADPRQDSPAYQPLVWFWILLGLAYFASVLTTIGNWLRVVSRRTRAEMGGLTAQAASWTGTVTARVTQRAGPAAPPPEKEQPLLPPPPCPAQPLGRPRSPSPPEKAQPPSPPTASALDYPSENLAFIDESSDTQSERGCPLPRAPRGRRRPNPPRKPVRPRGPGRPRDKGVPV
How it was run: (§1)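 Transiently transfected HEK-293T cells, whole-cell voltage clamp. Held at -60 mV, 500-ms ramp -120 to +60 mV. Pipette (mM) 140 KCl, 5 EGTA, 10 HEPES, pH 7.4; external 145 NaCl, 4 KCl, pH 7.3. Compound diluted from 10 mM DMSO stock and applied extracellularly. Current increase over control fitted to concentration–response curves for EC50.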

[2] = target: Potassium channel subfamily K member 3 (Homo sapiens) (UniProt O14649); experiment: Activation of recombinant human TASK1 expressed in HEK293T cells assessed as increase in K+ current amplitude at 10 uM by whole cell voltage clamp electrophysiological analysis; format: cell-based
Chain of Potassium channel subfamily K member 3 (Homo sapiens) (O14649 whole entry, looked up): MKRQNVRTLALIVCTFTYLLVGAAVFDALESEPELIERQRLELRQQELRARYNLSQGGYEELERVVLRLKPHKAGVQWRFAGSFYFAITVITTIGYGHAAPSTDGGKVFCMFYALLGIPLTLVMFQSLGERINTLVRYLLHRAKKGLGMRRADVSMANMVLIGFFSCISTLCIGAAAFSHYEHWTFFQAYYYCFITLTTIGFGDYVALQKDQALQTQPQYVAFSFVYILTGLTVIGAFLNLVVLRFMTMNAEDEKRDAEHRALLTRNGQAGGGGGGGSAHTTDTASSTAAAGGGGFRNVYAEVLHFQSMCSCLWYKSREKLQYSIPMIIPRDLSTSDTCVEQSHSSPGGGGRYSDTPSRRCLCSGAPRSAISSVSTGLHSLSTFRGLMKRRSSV
How it was run: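 HEK-293T cells transiently transfected with the human K2P channel. Whole-cell clamp at -60 mV, 500-ms ramp -120 to +60 mV. Pipette 140 KCl (pH 7.4), external 145 NaCl/4 KCl (pH 7.3). Compound 10 μM, diluted from 10 mM DMSO stock into external solution.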

[3] = test system: T2, Potassium channel subfamily K member 2 (Homo sapiens), O95069 [F160A]; experiment: Activation of recombinant human TREK1 F160A mutant expressed in HEK293T cells assessed as increase in K+ current amplitude by whole cell voltage clamp electrophysiological analysis; format: cell-based; how it was run: as §1
T2 sequence (whole entry): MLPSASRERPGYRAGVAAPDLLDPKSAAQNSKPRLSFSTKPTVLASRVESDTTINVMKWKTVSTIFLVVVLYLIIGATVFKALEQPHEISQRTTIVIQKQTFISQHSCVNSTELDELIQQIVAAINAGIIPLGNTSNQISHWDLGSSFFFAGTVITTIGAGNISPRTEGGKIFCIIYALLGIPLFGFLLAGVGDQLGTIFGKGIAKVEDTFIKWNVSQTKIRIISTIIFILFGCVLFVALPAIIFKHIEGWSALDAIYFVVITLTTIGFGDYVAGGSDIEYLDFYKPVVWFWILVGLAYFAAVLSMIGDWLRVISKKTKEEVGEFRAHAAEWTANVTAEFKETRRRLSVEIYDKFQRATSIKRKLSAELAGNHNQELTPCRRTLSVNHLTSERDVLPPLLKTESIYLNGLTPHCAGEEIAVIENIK

[4] = target: Potassium channel subfamily K member 2 (Homo sapiens, UniProt O95069, F149A); experiment: Activation of recombinant human TREK1 F149A mutant expressed in HEK293T cells assessed as increase in K+ current amplitude by whole cell voltage clamp electrophysiological analysis; format: cell-based; how it was run: as §1
Chain of Potassium channel subfamily K member 2 (Homo sapiens, UniProt O95069, F149A) (O95069 whole entry F149A): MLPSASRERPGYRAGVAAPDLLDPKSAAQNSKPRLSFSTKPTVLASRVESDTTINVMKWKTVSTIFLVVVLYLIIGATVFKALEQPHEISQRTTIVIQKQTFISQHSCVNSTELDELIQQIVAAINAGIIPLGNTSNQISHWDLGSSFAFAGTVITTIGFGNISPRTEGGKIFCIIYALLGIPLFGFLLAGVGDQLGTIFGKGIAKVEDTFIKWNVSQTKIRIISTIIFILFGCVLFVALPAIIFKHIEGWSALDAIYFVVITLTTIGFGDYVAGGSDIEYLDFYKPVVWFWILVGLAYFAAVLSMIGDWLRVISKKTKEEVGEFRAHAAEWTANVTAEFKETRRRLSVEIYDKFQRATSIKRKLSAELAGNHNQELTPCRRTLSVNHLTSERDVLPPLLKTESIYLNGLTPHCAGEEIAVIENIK

[5] = target: Potassium channel subfamily K member 2 (Homo sapiens, UniProt O95069, W290A); experiment: Activation of recombinant human TREK1 W290A mutant expressed in HEK293T cells assessed as increase in K+ current amplitude by whole cell voltage clamp electrophysiological analysis; format: cell-based; how it was run: as §1
Chain of Potassium channel subfamily K member 2 (Homo sapiens, UniProt O95069, W290A) (O95069 whole entry W290A): as the sequence (O95069 whole entry F149A) above, with A149F, W290A counted along it

[6] = target: Potassium channel subfamily K member 2 (Homo sapiens, UniProt O95069, G275C); experiment: Activation of recombinant human TREK1 G275C mutant expressed in HEK293T cells assessed as increase in K+ current amplitude in presence of MTSET by whole cell voltage clamp electrophysiological analysis; format: cell-based
Chain of Potassium channel subfamily K member 2 (Homo sapiens, UniProt O95069, G275C) (O95069 whole entry G275C): as the sequence (O95069 whole entry F149A) above, with A149F, G275C counted along it
How it was run: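 Human TREK-1 G275C expressed in HEK-293T, whole-cell ramp recordings. Tested with or without MTSET, 1 mM final, diluted from 0.5 M DMSO stock within 120 s of application. Concentration–response curves for EC50, n = 5–19; 10 μM single-point comparison by one-way ANOVA with Tukey test.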

[7] = target: T3, Potassium channel subfamily K member 2 (Rattus norvegicus) (UniProt Q920B6); experiment: Activation of TREK in depolarized Sprague-Dawley rat DRG neurons assessed as increase in K+ current amplitude at 10 uM by whole cell voltage clamp electrophysiological analysis relative to control
T3 sequence (whole entry): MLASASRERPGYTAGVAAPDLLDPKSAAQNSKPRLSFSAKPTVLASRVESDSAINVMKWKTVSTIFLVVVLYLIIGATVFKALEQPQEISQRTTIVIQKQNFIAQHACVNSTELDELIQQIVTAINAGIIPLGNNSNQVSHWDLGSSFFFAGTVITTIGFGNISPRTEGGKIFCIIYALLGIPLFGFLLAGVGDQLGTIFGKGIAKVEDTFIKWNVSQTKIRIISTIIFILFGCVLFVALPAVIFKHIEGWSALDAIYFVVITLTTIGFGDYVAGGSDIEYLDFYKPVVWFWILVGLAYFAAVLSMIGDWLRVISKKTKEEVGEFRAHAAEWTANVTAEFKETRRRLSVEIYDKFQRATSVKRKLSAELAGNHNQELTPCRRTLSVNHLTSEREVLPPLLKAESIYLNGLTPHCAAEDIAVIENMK

Mus musculus [8] = experiment: Analgesic activity in ip dosed mouse assessed as increase in tail flick latency time measured up to 120 mins at 52 degC by tail immersion test; format: functional, organism-based
How it was run: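 Male BALB/c or C57BL/6 mice, 6–8 weeks, acclimated in a holder 15 min/day for 3 days. Distal 3 cm of tail immersed at 5, 20, 40, 46 or 52 °C; flick latency recorded, cut-off 15 s. Compound i.p. in 5% DMSO/5% Tween 80/90% saline (1.25–10 mg/kg at 52 °C; 5 mg/kg across temperatures).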

Mus musculus [9] = experiment: Analgesic activity in cerulein-induced mouse model of acute pancreatitis assessed as reduction in mechanical allodynia at 10 mg/kg, ip administered at 2 hrs interval for 10 hrs starting from post-first cerulein challenge and measured 0.5 hrs post-last cerulein challenge by von frey test; format: functional, organism-based
How it was run: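 Acute pancreatitis induced by 7 hourly i.p. injections of cerulein (50 µg/kg in ice-cold PBS); controls received PBS. Compound 10 mg/kg i.p. or vehicle at 2, 4, 6, 8 and 10 h. Von Frey testing (ascending filaments) started 0.5 h after the last cerulein injection.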

[10] = target: T3, Potassium channel subfamily K member 2 (Rattus norvegicus); experiment: Activation of TREK in depolarized Sprague-Dawley rat DRG neurons assessed as reversal potential of K+ current at 10 uM by whole cell voltage clamp electrophysiological analysis
How it was run: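 Rat DRG neurons, whole-cell voltage clamp in 3 mM external K⁺. Voltage ramps -20 to -120 mV before and during 10 μM compound. The compound-sensitive current was obtained by subtraction, and its reversal potential was read where it could be resolved (4 cells).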

For `Cc1ccc2nc(-c3ccc(NC(=O)[C@@H]4CC[C@H](C(=O)O)C4)cc3)sc2c1`, the pEC50 [1] was 4.82, the Activity [2] was “Active” and the Activity [3] was “inactive”. For the same compound, the pEC50 [4] was 4.65, the pEC50 [5] was 5.41 and the pEC50 [6] was 4.74. For the same compound, the Activity [7] was 24%, the Activity (Mus musculus [8]) was “Dose-dependent effect” and the Activity (Mus musculus [9]) was “Active”. It also gave an Activity [10] of -75 mV.

From ChEMBL document CHEMBL4354866, “TREK Channel Family Activator with a Well-Defined Structure-Activation Relationship for Pain and Neurogenic Inflammation” (J Med Chem, 2020)
